Active and inactive are the calls of the source. The calls are words filed in the database; no cut-off is given here.
Experiments:
[1] = Antiproliferative activity against human HCT116 cells after 72 hrs by MTT assay; type: functional, cell-based; conditions: HCT-116, 72 h
Procedure, shortened: (§1)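 Tumour cells were grown as monolayers in DMEM with 10 % FBS, 2 mM L-glutamine, penicillin and streptomycin at 37 °C under 5 % CO₂. Tenfold dilutions from 10^-8 to 10^-4 M were applied for 72 h, followed by MTT read at 570 nm. IC50 came from linear regression of percentage growth; at least two experiments, quadruplicate points.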

[2] = Antiproliferative activity against human MCF7 cells after 72 hrs by MTT assay; type: functional, cell-based; conditions: MCF7, 72 h; procedure, shortened: as §1
[3] = Antiproliferative activity against human H460 cells after 72 hrs by MTT assay; type: functional, cell-based; conditions: NCI-H460, 72 h
Procedure, shortened: as §1, with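 “CO₂. They were seeded at 3×10^4 cells/mL (HCT 116, H460) or 5×10^4 cells/mL (MCF-7).” for “CO₂.”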

[4] = Binding affinity to duplex calf thymus DNA assessed as change in melting temperature at drug/DNA ratio of 0.5 by spectrophotometric analysis
Procedure, shortened: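 Calf-thymus DNA at 20 μM was heated with or without compound at 10 or 20 μM (drug/base-pair ratio 0.5 or 1) in BPE buffer (6 mM Na₂HPO₄, 2 mM NaH₂PO₄, 1 mM EDTA, pH 7.1). A260 was read every minute from 20 to 100 °C, rising 1 °C per min, and ΔTm was derived.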

[5] = target: T1, DNA topoisomerase 1 (Homo sapiens) (UniProt P11387); experiment: Poison activity at human DNA topoisomerase 1 assessed as increase in intensity of nicked form of DNA at 100 uM using pUC19 supercoiled plasmid DNA as substrate preincubated for 15 mins followed by DNA topoisomerase 1 addition measured after 30 mins by agarose gel electrophoresis
T1 sequence (whole entry): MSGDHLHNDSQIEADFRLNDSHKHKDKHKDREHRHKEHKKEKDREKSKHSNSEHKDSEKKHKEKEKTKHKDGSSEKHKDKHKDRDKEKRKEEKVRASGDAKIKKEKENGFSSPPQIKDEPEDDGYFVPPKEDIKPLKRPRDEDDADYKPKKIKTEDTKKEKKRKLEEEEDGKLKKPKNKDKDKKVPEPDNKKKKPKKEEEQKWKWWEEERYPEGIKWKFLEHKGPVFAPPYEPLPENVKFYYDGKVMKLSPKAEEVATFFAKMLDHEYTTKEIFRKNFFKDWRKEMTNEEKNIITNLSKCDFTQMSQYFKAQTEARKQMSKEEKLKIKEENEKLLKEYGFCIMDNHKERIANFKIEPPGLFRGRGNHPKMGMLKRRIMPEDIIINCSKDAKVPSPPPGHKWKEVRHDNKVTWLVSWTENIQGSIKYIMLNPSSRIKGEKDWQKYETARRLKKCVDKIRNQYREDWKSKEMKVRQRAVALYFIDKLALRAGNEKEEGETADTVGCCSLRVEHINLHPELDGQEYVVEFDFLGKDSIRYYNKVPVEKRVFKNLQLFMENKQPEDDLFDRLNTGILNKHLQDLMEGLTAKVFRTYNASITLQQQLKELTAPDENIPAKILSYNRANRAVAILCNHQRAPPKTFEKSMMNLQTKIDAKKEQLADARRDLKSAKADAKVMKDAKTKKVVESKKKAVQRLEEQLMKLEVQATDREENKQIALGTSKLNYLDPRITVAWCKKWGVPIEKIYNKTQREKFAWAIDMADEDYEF
Procedure, shortened: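 Supercoiled pUC19 plasmid was treated with human topoisomerase I, alone or with compound, and topoisomers were resolved by agarose gel electrophoresis. Poisoning, seen as nicked plasmid, was assessed on ethidium bromide-containing agarose gels at up to 100 μM compound.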

N#Cc1c(N2CCCC2)c2ccc(N3CCCC3)cc2n2c1nc1ccccc12
IC50 ([1]; read-out: IC50): 2000 nM
IC50 ([1]; read-out: pIC50 (converted)): 2000 nM
IC50 ([2]; read-out: IC50): 2000 nM
IC50 ([2]; read-out: pIC50 (converted)): 2000 nM
IC50 ([3]; read-out: IC50): 12000 nM
IC50 ([3]; read-out: pIC50 (converted)): 12000 nM
ΔTm [4]: 0.6 °C
Activity [5]: Active
